RGS4 block: RGS4 inhibitors, primary screen, cell-based, HEK293 M3R inducible RGS4, calcium flux; AID 463165, 2010; B-score at 10 µM; hit rate 0.45% among 310,000; Fluo-4 calcium flux; stronger effect = higher value; triggered by carbachol at its EC20; Regulator of G-protein signaling 4 (Homo sapiens), P49798;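 active = B-score, a plate-corrected calcium signal, over three deviations above library mean, with baseline fluorescence within five deviations of library mean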;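 also: RGS4 expression induced by doxycycline in cells with stable M3 receptor; B-score is computed from the integrated fluorescence ratio over baseline after carbachol; higher B-score means a larger calcium signal and so more RGS4 inhibition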
Target sequence (P49798 whole entry, looked up): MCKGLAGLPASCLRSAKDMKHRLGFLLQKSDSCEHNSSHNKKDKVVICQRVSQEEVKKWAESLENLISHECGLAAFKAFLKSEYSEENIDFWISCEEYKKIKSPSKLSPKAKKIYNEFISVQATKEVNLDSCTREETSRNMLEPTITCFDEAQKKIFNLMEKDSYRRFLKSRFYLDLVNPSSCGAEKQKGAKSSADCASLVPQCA
MrgX1 allo act: positive allosteric modulators of MrgX1, primary screen, HEK293 cells, Fluo-4 calcium flux | hit rate 0.63% among 310,000 | Mas-related G-protein coupled receptor member X1 (Homo sapiens), Q96LB2 | AID 588675, 2011 | B-score at 10 µM | FDSS; stronger effect = higher value;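 active = plate-corrected calcium response at least 3 library SD above typical, normal starting fluorescence, not activating the receptor alone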;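 also: compound read alongside a low EC10 to EC30 dose of BAM8-22 agonist; peak minus trough fluorescence over baseline measured at the second addition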
Target sequence (Q96LB2 whole entry, looked up): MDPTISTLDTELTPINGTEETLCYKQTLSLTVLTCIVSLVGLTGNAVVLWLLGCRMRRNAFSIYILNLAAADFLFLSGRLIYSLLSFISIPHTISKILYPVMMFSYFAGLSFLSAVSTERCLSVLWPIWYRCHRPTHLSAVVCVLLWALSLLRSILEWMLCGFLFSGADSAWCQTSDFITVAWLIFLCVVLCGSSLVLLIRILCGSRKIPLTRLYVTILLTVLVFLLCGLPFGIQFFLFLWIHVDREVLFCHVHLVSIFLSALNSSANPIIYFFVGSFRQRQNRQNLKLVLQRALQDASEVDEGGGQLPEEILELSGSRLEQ
RGS4 pot: RGS4 potentiators or activators, primary screen, cell-based, HEK293 M3R inducible RGS4, calcium flux; AID 463111, 2010; B-score at 10 µM; carbachol calcium flux Fluo4; stronger effect = lower value; hit rate 0.92% among 310,000;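 active = B-score of the integrated calcium signal more than 4 SD below the library mean, with starting fluorescence not abnormally high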;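 also: negative B-score means reduced calcium response which marks RGS4 activation or potentiation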
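Detection: kinetic calcium fluorescence imaging with Fluo4-AM dye, 2 µM / Material: HEK293 cells with stable M3R and inducible RGS4 / Schedule: recording 10 s baseline at 1 Hz, 100 s post-agonist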
MrgX1 antagonist: antagonists of human MrgX1 receptor, primary screen, HEK293 cells, Fluo-4 calcium flux | hit rate 1.3% among 310,000 | AID 588676, 2011 | BAM8-22 antagonism; stronger effect = lower value | B-score at 10 µM | Mas-related G-protein coupled receptor member X1 (Homo sapiens), Q96LB2;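 active = calcium-response B-score plate-corrected more than 3 library SD below zero, starting fluorescence within 5 deviations, no agonist response on first addition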;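 also: peak minus trough fluorescence over baseline after final BAM8-22 challenge near maximal dose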
MrgX1 agonist: agonists of human MrgX1 receptor, primary screen, HEK293 cells, Fluo-4 calcium flux; Mas-related G-protein coupled receptor member X1 (Homo sapiens), Q96LB2; Fluo-4 calcium fluorescence, agonist mode; stronger effect = higher value; B-score at 10 µM; hit rate 0.44% among 310,000; AID 588627, 2011;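 active = calcium response B-score plate-corrected fluorescence ratio at least 3 library SD, with starting fluorescence B-score inside 5 SD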
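Test system: HEK293 cells stably expressing human MrgX1 receptor; Input: fifteen thousand cells per well; Dosing: compound delivered in addition one of three; Schedule: overnight seeding, then 1 h dark dye loading; Technique: Fluo-4 NW calcium fluorescence; Measure: B-scored fluorescence response ratio; Controls: positive and negative controls per plate.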
RGS4 inh valid: enhanced carbachol calcium response, M3R/RGS4 cells, RGS4 inhibitor project, cell-based, validation screen, HEK293 M3R/RGS4, calcium flux. shares compounds with RGS4 block. carbachol calcium Fluo-4 fluorescence; carbachol added at its EC20; 0 = buffer wells, 100 = carbachol control. calcium response, % at 10 µM. hit rate 65% among 1,700. AID 492999, 2010;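 active = duplicate-averaged calcium response above the buffer-only control mean plus 5 SD of those controls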;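 also: integrated fluorescence ratio F max minus min over baseline F0; higher response in RGS4-induced cells means RGS4 inhibition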
M3R Ca ctr: carbachol calcium response in non-induced M3R cells, confirmation, counter-screen for RGS4 inhibitor project, cell-based, HEK293 M3R. shares compounds with RGS4 block. carbachol calcium Fluo-4; submaximal (EC20) carbachol stimulus; buffer wells 0%, carbachol control wells 100%. activity (percent), % at 10 µM. hit rate 20% among 1,900. AID 493000, 2010; call rule not given here;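 also: RGS4 induction absent so cells express M3R without RGS4; higher means more calcium signal and flags a non-specific hit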
RGS4 inh ctr2: second RGS4 inhibitor counter-screen in uninduced cells lacking carbachol. hit rate 22% among 1,900. calcium response (agonist-mode artifact), % at 10 µM. HEK293 M3R/RGS4 non-induced, Fluo-4 calcium, no carbachol; normalised: buffer wells 0%, carbachol wells 100%. shares compounds with RGS4 block;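 active = duplicate-averaged calcium rise in uninduced cells above buffer wells' mean plus 5 SD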
Starred values were filed as active, the others as inactive; i = inactive; / = no result given. Only some compounds are listed: those with a hit (about 3.5% of all), similar ones and a draw of the others.

SMILES	RGS4 block	MrgX1 allo act	RGS4 pot	MrgX1 antagonist	MrgX1 agonist	RGS4 inh valid	M3R Ca ctr	RGS4 inh ctr2
C=CCn1nc([N+](=O)[O-])nc1Sc1cccc2cccnc12	6.2*	i	i	i	i	30%*	i	i
O=C(CCN1CCOCC1)c1ccc2c(c1)OCCO2	21*	i	i	i	i	20%*	i	18%*
COc1ccc(S(=O)(=O)N2CCOCC2)cc1NC(=O)c1cccc(Cl)c1	i	i	i	i	i	/	/	/
CC1(C)CC(=NNC(=O)c2n[nH]c3c2CCC3)CC(C)(C)N1	i	i	i	i	i	/	/	/
O=C(NCc1ccccc1)c1nc2c(nnn2Cc2cccc(Cl)c2)c(=O)[nH]1	4.9*	i	i	i	i	22%*	i	i
Cc1ccc(N(C)C(=O)c2cnn(-c3ccccc3)c2C)c(C)c1	i	i	i	i	i	/	/	/
COC(=O)C1=C(CS(=O)(=O)c2ccc(OC)c(OC)c2)NC(=O)NC1c1ccc(O)c(OC)c1 (stereo not given)	19*	i	i	i	i	6.0%*	i	i
C=CCn1c(COc2ccc(Cl)cc2)nnc1SCC(=O)N1CC(=O)Nc2ccccc21	i	i	i	i	i	/	/	/
O=c1[nH]c(-c2ccc(F)cc2)nc2c1sc(=S)n2-c1ccccc1	i	i	i	i	i	/	/	/
CC1CCCN(C(=O)CSc2nnc(-c3ccncc3)n2C)C1 (stereo not given)	i	i	i	i	i	/	/	/
COc1ccc(OC)c(-c2nc3ccccc3nc2-c2ccccc2)c1	i	i	i	i	i	i	i	i
N#C/C(=C\c1cc([N+](=O)[O-])ccc1Cl)C(N)=O	5.8*	i	i	i	i	12%*	i	8.5%*
CCC(=O)Nc1cccc(NC(=O)c2ccc3c(c2)OCCO3)c1	i	i	i	i	i	i	i	i
Cc1cc(C)c2oc(C(=O)Nc3ccc(S(=O)(=O)N4CCCC(C)C4)cc3)cc(=O)c2c1 (stereo not given)	i	i	i	i	i	/	/	/
CCOC(=O)C1CCN(C(=O)Cn2ncc3c([nH]c4ccccc43)c2=O)CC1	i	i	i	i	i	/	/	/
COc1ccc(OC)c(C2CC(c3c(-c4ccccc4)c4cc(Cl)ccc4[nH]c3=O)=NN2S(C)(=O)=O)c1 (stereo not given)	i	i	i	i	i	/	49%*	36%*
Cc1ccc(-c2nc(Nc3cccc(C)c3)sc2CC(=O)O)cc1	i	i	i	i	i	/	/	/
Cc1ccccc1NC(=O)c1ccc(Cl)c(NC(=O)c2ccncc2)c1	i	i	i	i	i	/	/	/
CC1=C(C(N)=O)C(c2ccc(Cl)cc2)n2nc(CCCO)nc2N1 (stereo not given)	i	i	i	i	i	/	/	/
CCOC(=O)c1sc2c(c1C)c(=O)n(CCO)c(=O)n2Cc1ccccc1	i	i	i	i	i	/	/	/
CCOC(=O)c1sc2cc([N+](=O)[O-])cc(SCCO)c2c1N	i	i	i	i	i	/	/	/
Cc1nc2c(C(=O)NCCC3=CCCCC3)c[nH]n2c(=O)c1Cl	17*	i	i	i	i	52%*	52%*	i
CC1C/C(=C/c2ccncc2)C(=O)/C(=C/c2ccncc2)C1 (stereo not given)	28*	8*	i	i	i	120%*	i	7.5%*
COc1ccc(Br)cc1CN1CCN(S(=O)(=O)Cc2ccccc2)CC1	28*	i	i	i	i	i	i	i
Cc1ccc(S(=O)(=O)NCCN=Cc2ccc(N(C)C)cc2)cc1	i	i	i	i	i	/	/	/
SMILES	RGS4 block	MrgX1 allo act	RGS4 pot	MrgX1 antagonist	MrgX1 agonist	RGS4 inh valid	M3R Ca ctr	RGS4 inh ctr2
CCOc1cc(/C=C2\CN(CC)C/C(=C\c3ccc(O)c(OCC)c3)C2=O)ccc1O	12*	i	i	i	27*	48%*	36%*	12%*
CC1(C)Cc2ccccc2C(/C(=N\Nc2cccc(Cl)c2)C(N)=O)=N1	6.6*	i	i	i	i	16%*	i	i
CC(=O)N1CCc2cc(S(=O)(=O)NC(C)c3ccccc3)ccc21 (stereo not given)	i	i	i	i	i	i	i	i
CC1S/C(=N/N=C/c2cccs2)NC1=O (stereo not given)	i	i	i	i	i	/	/	/
CCOC(=O)CC(=O)CSc1nc(CC)c(C)cc1C#N	i	i	i	i	i	/	/	/
COc1ccc(C2SCC(=O)N2Cc2ccccc2)cc1 (stereo not given)	i	i	i	i	i	/	/	/
Cc1cccc(OCC(=O)NCCNC(=O)c2ccccn2)c1	i	i	i	i	i	/	/	/
N#C/C(=C/c1ccc([N+](=O)[O-])cc1)C(N)=O	6.4*	i	i	i	i	36%*	36%*	15%*
CC1(C)CC[C@]2(C(=O)O)CC[C@]3(C)C(=CC[C@@H]4[C@@]5(C)CC[C@H](O)C(C)(C)[C@@H]5CC[C@]43C)[C@@H]2C1	/	i	/	i	i	/	/	/
CCCC1S/C(=N/N=C/c2cccs2)NC1=O (stereo not given)	i	i	i	i	i	/	i	i
Cc1ccsc1/C=N/NC(=S)NCc1ccccc1	i	i	i	i	i	/	i	i
O=C(Cn1nnc2ccccc21)c1ccc(Cl)cc1	i	i	i	i	i	/	/	/
O=Cc1ccc(-n2nncc2-c2ccc([N+](=O)[O-])cc2)cc1	7.4*	i	i	i	i	42%*	66%*	i
CC(=O)Nc1ccc(-c2csc(NC(=O)C3=COCCO3)n2)cc1	i	i	i	i	i	/	/	/
